From ChEMBL document CHEMBL1806442, “Synthesis of novel alkyltriazole tagged pyrido[2,3-d]pyrimidine derivatives and their anticancer activity” (Eur J Med Chem, 2011) come the findings set out here.

Converted amounts (≈) assume the structure as drawn.

Common to all, as to format: functional, cell-based
The subject of one assay is U-937. Kind of assay: Cytotoxicity against human U937 cells after 24 hrs by MTT assay. As to conditions: U-937, 24 h. An outline of the steps: (§1)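 Cells kept in RPMI-1640 with 10% heat-inactivated FBS, 1 mM NaHCO3, 2 mM L-glutamine and 100 units/ml antibiotic. Seeded at 2 × 10^4 per well in 0.1 ml, left overnight, then given graded compound from DMSO stocks for 24 h. MTT added for a further 3 h at 37 °C, formazan dissolved in DMSO and read at 570 nm. Percent viability inhibition taken against untreated control; IC50 from linear regression.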

Another assay relates to THP-1. Put plainly: Cytotoxicity against human THP1 cells after 24 hrs by MTT assay. As to conditions: THP-1, 24 h. The method, boiled down: as §1
In a further assay the test system is COLO 205. Kind of assay: Cytotoxicity against human COLO205 cells after 24 hrs by MTT assay. As to conditions: COLO 205, 24 h. An outline of the steps: as §1

As for `O=c1c2c(C(F)(F)F)cc(-c3ccccc3)nc2ncn1Cc1cn(CCC(F)(F)C(F)(F)C(F)(F)C(F)(F)C(F)(F)C(F)(F)C(F)(F)C(F)(F)F)nn1`, the IC50 with U-937 was over 200 µg/mL; in the assay with THP-1 it was 79.1 µg/mL (≈ 96.7 µM); in the assay with COLO 205, 163 µg/mL (≈ 199 µM).

In the case of `CCCCCCCCCCn1cc(Cn2cnc3nc(-c4ccccc4)cc(C(F)(F)F)c3c2=O)nn1`, the half-inhibitory concentration (IC50) with U-937 was determined as 8.16 µg/mL (≈ 15.9 µM); in the assay with THP-1, 16.9 µg/mL (≈ 33 µM); in the assay on COLO 205 it was 19.2 µg/mL (≈ 37.6 µM).

`Cc1nc2nc(-c3ccccc3)cc(C(F)(F)F)c2c(=O)n1Cc1cn(CCC(F)(F)C(F)(F)C(F)(F)C(F)(F)C(F)(F)C(F)(F)F)nn1`: the IC50 in the assay with U-937, with THP-1 and with COLO 205 was over 200 µg/mL in each case.

For `Cc1nc2nc(-c3ccccc3)cc(C(F)(F)F)c2c(=O)n1Cc1cn(CCC(F)(F)C(F)(F)C(F)(F)C(F)(F)C(F)(F)C(F)(F)C(F)(F)C(F)(F)F)nn1`, the half-inhibitory concentration (IC50) was 124 µg/mL (≈ 149 µM) in the assay on U-937, over 200 µg/mL in the assay on THP-1 and over 200 µg/mL in the assay with COLO 205.

For `CCCCCCCCCCn1cc(Cn2c(C)nc3nc(-c4ccccc4)cc(C(F)(F)F)c3c2=O)nn1`, the IC50 in the assay on U-937 was determined as 6.2 µg/mL (≈ 11.8 µM); in the assay with THP-1, 11.3 µg/mL (≈ 21.4 µM); with COLO 205, 15 µg/mL (≈ 28.5 µM).

With `Cc1nc2nc(-c3ccccc3)cc(C(F)(F)F)c2c(=O)n1Cc1cn(-c2ccccc2)nn1`, the IC50 with U-937, with THP-1 and with COLO 205 was over 200 µg/mL each time.

In the case of `CCc1nc2nc(-c3ccccc3)cc(C(F)(F)F)c2c(=O)n1Cc1cn(CCC(F)(F)C(F)(F)C(F)(F)C(F)(F)C(F)(F)C(F)(F)F)nn1`, the IC50 in the assay with U-937, in the assay with THP-1 and with COLO 205 was over 200 µg/mL each time.

For `CCc1nc2nc(-c3ccccc3)cc(C(F)(F)F)c2c(=O)n1Cc1cn(CCC(F)(F)C(F)(F)C(F)(F)C(F)(F)C(F)(F)C(F)(F)C(F)(F)C(F)(F)F)nn1`, the concentration for half-maximal inhibition (IC50) with U-937, in the assay on THP-1 and in the assay on COLO 205 was over 200 µg/mL each time.

Consider `CCCCCCCCCCn1cc(Cn2c(CC)nc3nc(-c4ccccc4)cc(C(F)(F)F)c3c2=O)nn1`, for which the results for the IC50 in the assay on U-937, in the assay with THP-1 and in the assay with COLO 205 were 17.8 µg/mL (≈ 33 µM), 82.6 µg/mL (≈ 153 µM) and over 200 µg/mL, respectively.

`CC(C)c1nc2nc(-c3ccccc3)cc(C(F)(F)F)c2c(=O)n1Cc1cn(CCC(F)(F)C(F)(F)C(F)(F)C(F)(F)C(F)(F)C(F)(F)C(F)(F)C(F)(F)F)nn1`: the results for the IC50 in the assay with U-937, with THP-1 and in the assay with COLO 205 were 8.35 µg/mL (≈ 9.7 µM), 142 µg/mL (≈ 165 µM) and over 200 µg/mL, respectively.

For the compound `CCCCCCc1nc2nc(-c3ccccc3)cc(C(F)(F)F)c2c(=O)n1Cc1cn(CCC(F)(F)C(F)(F)C(F)(F)C(F)(F)C(F)(F)C(F)(F)F)nn1`, the IC50 is 7.56 µg/mL (≈ 9.42 µM) with U-937, over 200 µg/mL in the assay on THP-1 and 132 µg/mL (≈ 165 µM) in the assay with COLO 205.

On to `CCCCCCc1nc2nc(-c3ccccc3)cc(C(F)(F)F)c2c(=O)n1Cc1cn(CCC(F)(F)C(F)(F)C(F)(F)C(F)(F)C(F)(F)C(F)(F)C(F)(F)C(F)(F)F)nn1`, for which the concentration for half-maximal inhibition (IC50) with U-937, with THP-1 and in the assay on COLO 205 was over 200 µg/mL in each case.

As to `Cc1nc(OCc2cn(CCC(F)(F)C(F)(F)C(F)(F)C(F)(F)C(F)(F)C(F)(F)C(F)(F)C(F)(F)F)nn2)c2c(C(F)(F)F)cc(-c3ccccc3)nc2n1`, the 50% inhibitory concentration (IC50) in the assay on U-937 is 22.4 µg/mL (≈ 26.9 µM); in the assay with THP-1, 107 µg/mL (≈ 129 µM); with COLO 205 it was over 200 µg/mL.

As for `CCc1nc(OCc2cn(CCC(F)(F)C(F)(F)C(F)(F)C(F)(F)C(F)(F)C(F)(F)F)nn2)c2c(C(F)(F)F)cc(-c3ccccc3)nc2n1`, the IC50 in the assay on U-937 was 9.22 µg/mL (≈ 12.4 µM); in the assay on THP-1, over 200 µg/mL; with COLO 205 it was over 200 µg/mL.

In the case of `FC(F)(F)c1cc(-c2ccccc2)nc2nc(-c3ccccc3)nc(OCc3cn(CCC(F)(F)C(F)(F)C(F)(F)C(F)(F)C(F)(F)C(F)(F)C(F)(F)C(F)(F)F)nn3)c12`, the results for the IC50 in the assay with U-937, in the assay on THP-1 and in the assay on COLO 205 were 44.4 µg/mL (≈ 49.6 µM), over 200 µg/mL and over 200 µg/mL, respectively.

Regarding `COc1cc([C@@H]2c3cc4c(cc3[C@@H](O[C@@H]3O[C@@H]5CO[C@@H](C)O[C@H]5[C@H](O)[C@H]3O)[C@H]3COC(=O)[C@H]23)OCO4)cc(OC)c1O` [ETOPOSIDE], the IC50 in the assay on U-937 came out at 17.9 µg/mL (≈ 30.5 µM); in the assay on THP-1, 2.16 µg/mL (≈ 3.67 µM); in the assay with COLO 205 it was 7.24 µg/mL (≈ 12.3 µM).

In general, IC50 refers to the midpoint of a concentration-inhibition curve.
